A short description of series [1]: Acute toxicity in ip dosed Swiss-Webster mouse administered as single dose after 7 days. In kind it is organism-based. The settings on record: in vivo. The gist of the method: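 Mice given a single ip dose at each of four dose levels; lethality followed over 7 days; LD50 with 95% confidence limits estimated by the method of Weil. Compounds dissolved in minimal 1.5 M NaH2PO4, diluted with water; haloperidol in minimal 50% (w/v) tartaric acid-water.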

Series [2] has as its system Mus musculus. Nature of the series: Depression of forced motor activity in Swiss-Webster mouse at 50 mg/kg, ip after 30 mins by rotarod test relative to control. The series is classed as functional. The settings on record: route intraperitoneal. The gist of the method:
(§1)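 Mice were dosed ip with vehicle or compound dissolved in a minimum of 1.5 M NaH2PO4 and diluted with water. On the rotarod, speed was 4 rpm for 30 sec, then 6 rpm for 30 sec, then increased every 30 sec up to a maximum of 50 rpm until the fall. Each mouse had four trials, two per day on two consecutive days, spaced 4–6 hr apart. The fourth trial was run 30 min after dosing. The read-out was trial time (sec) as % of control, with significance by Student's t test (p < 0.05).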
(The rotarod test checks motor coordination on a turning rod.)

For series [3], the system named is Mus musculus. Put plainly: Depression of forced motor activity in Swiss-Webster mouse at 25 mg/kg, ip after 30 mins by rotarod test relative to control. The series is classed as functional. The settings on record: route intraperitoneal. In short, it runs like this: as §1
Series [4] deals with Mus musculus. Nature of the series: Depression of forced motor activity in Swiss-Webster mouse at 12.5 mg/kg, ip after 30 mins by rotarod test relative to control. The settings on record: route intraperitoneal. The series is classed as functional. In short, it runs like this:
as §1

Series [5] has as its system Mus musculus. Put plainly: Depression of spontaneous motor activity in Swiss-Webster mouse at 50 mg/kg, ip by photocell cage test relative to control. The series is classed as functional. As to conditions: route intraperitoneal. The gist of the method:
(§2)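 Compound was dissolved in minimal 1.5 M NaH2PO4, diluted with water and given ip. Two mice given the same dose went into each of three photocell actophotometer cages 10 min after the rotarod test started. Counts were taken over 15 min, starting 5 min after placement. A factorial design across cages cancelled differences between units. Results were given as % of control, with significance by Student's t test (p < 0.05).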

Series [6] has as its system Mus musculus. Nature of the series: Depression of spontaneous motor activity in Swiss-Webster mouse at 25 mg/kg, ip by photocell cage test relative to control. The series is classed as functional. The settings on record: route intraperitoneal. The gist of the method:
as §2

The subject of series [7] is Mus musculus. Nature of the series: Depression of spontaneous motor activity in Swiss-Webster mouse at 12.5 mg/kg, ip by photocell cage test relative to control. In kind it is functional. As to conditions: route intraperitoneal. The gist of the method:
as §2

The test system of series [8] is Mus musculus. Nature of the series: Depression of forced motor activity in Swiss-Webster mouse at 30 mg/kg, ip after 30 mins by rotarod test relative to control. In kind it is functional. The settings on record: route intraperitoneal. The gist of the method:
(§3)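 Rotarod in mice: rod at 4 rpm for 30 sec, 6 rpm next 30 sec, then stepped up every 30 sec (max 50 rpm) until fall. Six mice at a time, four trials (two per day, 4–6 hr apart, two consecutive days); vehicle or compound ip 30 min before fourth trial. Time on rod as % of control; Student's t test, p < 0.05.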

In series [9] the test system is Mus musculus. Nature of the series: Depression of forced motor activity in Swiss-Webster mouse at 15 mg/kg, ip after 30 mins by rotarod test relative to control. In kind it is functional. The settings on record: route intraperitoneal. In short, it runs like this:
as §3

Series [10] relates to Mus musculus. Put plainly: Depression of forced motor activity in Swiss-Webster mouse at 60 mg/kg, ip after 30 mins by rotarod test relative to control. As to conditions: route intraperitoneal. The series is classed as functional. The gist of the method: as §3
Series [11] deals with Mus musculus. Nature of the series: Depression of spontaneous motor activity in Swiss-Webster mouse at 30 mg/kg, ip by photocell cage test relative to control. In kind it is functional. The settings on record: route intraperitoneal. The gist of the method:
(§4)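 Spontaneous activity in three photocell cages: two mice given the same ip dose placed per cage 10 min after rotarod start; 15-min count begun 5 min after placement. Each dose run in factorial design across all three cages to offset unit sensitivity. Counts expressed as % of control; Student's t test, p < 0.05.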

For series [12], the system named is Mus musculus. Put plainly: Depression of spontaneous motor activity in Swiss-Webster mouse at 15 mg/kg, ip by photocell cage test relative to control. In kind it is functional. The settings on record: route intraperitoneal. In short, it runs like this: as §4
In series [13] the test system is Mus musculus. Put plainly: Depression of spontaneous motor activity in Swiss-Webster mouse at 60 mg/kg, ip by photocell cage test relative to control. The series is classed as functional. The settings on record: route intraperitoneal. In short, it runs like this:
as §4

Series [14] has as its system Mus musculus. Nature of the series: Depression of forced motor activity in Swiss-Webster mouse at 100 mg/kg, ip after 30 mins by rotarod test relative to control. In kind it is functional. The settings on record: route intraperitoneal. In short, it runs like this: as §3
For series [15], the system named is Mus musculus. Put plainly: Depression of spontaneous motor activity in Swiss-Webster mouse at 100 mg/kg, ip by photocell cage test relative to control. The series is classed as functional. The settings on record: route intraperitoneal. The gist of the method: as §4
In series [16] the test system is Mus musculus. Put plainly: Depression of forced motor activity in ip dosed Swiss-Webster mouse after 30 mins by rotarod test relative to control. In kind it is functional, organism-based. The gist of the method: as §1
Series [17] has as its system Mus musculus. Nature of the series: Depression of spontaneous motor activity in ip dosed Swiss-Webster mouse by photocell cage test relative to control. The series is classed as functional, organism-based. In short, it runs like this: as §2
Series [18] deals with Rattus norvegicus. Put plainly: Depression of motor activity in Wistar rat at 20 mg/kg, ip after 0.5 to 1 hr. The series is classed as functional, organism-based. Also on record: dose 20 mg/kg. The gist of the method:
(§5)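 Male Wistar rats (175–225 g) were injected ip, with three treated rats and one control per dose. Compounds were in minimal 1.5 M NaH2PO4 diluted with water; the reference drug was in minimal 50% (w/v) tartaric acid-water. Gross behavior was observed. Respiratory rate, heart rate, rectal temperature and pupil size were measured at time points after dosing.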

Series [19] relates to Rattus norvegicus. Put plainly: Reduction in startle response in Wistar rat at 20 mg/kg, ip after 0.5 to 1 hr. In kind it is functional, organism-based. Also on record: dose 20 mg/kg. In short, it runs like this:
as §5

Series [20] deals with Rattus norvegicus. Put plainly: Reduction in grip strength in Wistar rat at 20 mg/kg, ip after 0.5 to 1 hr. In kind it is functional, organism-based. Also on record: dose 20 mg/kg. The gist of the method:
as §5

For series [21], the system named is Rattus norvegicus. Put plainly: Reduction of respiration rate in Wistar rat at 1 to 6 mg/kg, ip after 0.5 to 1 hr. As to conditions: 20 mg/kg, in the assay text read “20 mg/kg” for “1 to 6 mg/kg”. In kind it is functional, organism-based. The gist of the method:
as §5

In series [22] the test system is Rattus norvegicus. Put plainly: Reduction of heart rate in Wistar rat at 1 to 6 mg/kg, ip after 0.5 to 1 hr. The series is classed as functional, organism-based. The settings on record: 20 mg/kg, in the assay text read “20 mg/kg” for “1 to 6 mg/kg”. The gist of the method:
as §5

Series [23] has as its system Rattus norvegicus. Put plainly: Reduction in body temperature in Wistar rat at 20 mg/kg, ip relative to control. In kind it is functional. As to conditions: route intraperitoneal. In short, it runs like this:
as §5

The subject of series [24] is Rattus norvegicus. Put plainly: Induction of ptosis in Wistar rat at 20 mg/kg, ip after 10 mins to 3 hrs. In kind it is functional, organism-based. Also on record: dose 20 mg/kg. In short, it runs like this:
as §5

In series [25] the test system is Mus musculus. Nature of the series: Acute toxicity in ip dosed Swiss-Webster mouse assessed as intense and prolonged convulsions administered as single dose after 72 hrs. The series is classed as organism-based. The settings on record: in vivo.
The subject of series [26] is Mus musculus. Put plainly: Depression of forced motor activity in Swiss-Webster mouse at 6.25 mg/kg, ip after 30 mins by rotarod test relative to control. In kind it is functional. As to conditions: route intraperitoneal. In short, it runs like this:
as §1

Series [27] deals with Mus musculus. Put plainly: Depression of spontaneous motor activity in Swiss-Webster mouse at 6.25 mg/kg, ip by photocell cage test relative to control. As to conditions: route intraperitoneal. In kind it is functional. In short, it runs like this: as §2
Series [28] relates to Rattus norvegicus. Nature of the series: Depression of motor activity in Wistar rat at 25 mg/kg, ip. The series is classed as functional, organism-based. Also on record: dose 25 mg/kg. The gist of the method: as §5
For series [29], the system named is Rattus norvegicus. Put plainly: Reduction in respiratory rate in Wistar rat at 25 mg/kg, ip. Also on record: dose 25 mg/kg. In kind it is functional, organism-based. The gist of the method: as §5
Series [30] concerns Rattus norvegicus. Nature of the series: Reduction in heart rate in Wistar rat at 25 mg/kg, ip. The series is classed as functional, organism-based. Also on record: dose 25 mg/kg. In short, it runs like this: as §5
Series [31] concerns Rattus norvegicus. Nature of the series: Reduction in rectal temperature in Wistar rat at 25 mg/kg, ip relative to control. The series is classed as functional. The settings on record: route intraperitoneal. The gist of the method:
as §5

The test system of series [32] is Rattus norvegicus. Put plainly: Induction of ptosis in Wistar rat at 25 mg/kg, ip after 0.5 to 1 hr. In kind it is functional, organism-based. Also on record: dose 25 mg/kg. In short, it runs like this:
as §5

Series [33] relates to Rattus norvegicus. Nature of the series: Increase in salivation in Wistar rat at 25 mg/kg, ip after 0.5 to 1 hr. Also on record: dose 25 mg/kg. The series is classed as functional, organism-based. The gist of the method:
as §5

Series [34] concerns Rattus norvegicus. Put plainly: Induction of ptosis in Wistar rat at 25 mg/kg, ip after 2 hrs. The series is classed as functional, organism-based. Also on record: dose 25 mg/kg. The gist of the method:
as §5

The subject of series [35] is Rattus norvegicus. Nature of the series: Increase in salivation in Wistar rat at 25 mg/kg, ip after 2 hrs. The series is classed as functional, organism-based. Also on record: dose 25 mg/kg. In short, it runs like this: as §5

Activity calls are given as the source filed them. No cut-off for these calls is given here.

Broadly, the LD50 is the dose at which mortality reaches 50%. Read a high LD50 as lower toxicity.

`O[C@@]1(c2ccc(C(F)(F)F)cc2)CCN2CCCCC2C1` (single isomer, unassigned) returned an LD50 at 168 h in series [1] of 130 mg/kg. The Activity stood at 83.5% in series [2]; 92.3% in series [3]; 99.3% in [4]; 45.2% in series [5]; 82.7% in [6]; 49.7% in series [7].

`O[C@@]1(c2cccc(Cl)c2)CCN2CCCCC2C1` (single isomer, unassigned) came in with a 50% lethal dose (LD50) at 168 h in [1] of 180 mg/kg. In addition, the Activity turned out to be 105% in series [8]; 96.5% in series [9]; 51.4% in series [10]; 154.9% in series [11]; 166.7% in series [12]; 44.3% in series [13].

For `O[C@@]1(c2cccc(C(F)(F)F)c2)CCN2CCCCC2C1` (single isomer, unassigned), the LD50 at 168 h in series [1] amounted to 262 mg/kg. For the same molecule, the Activity is 100.5% in series [2]; 97.9% in series [3]; 29.6% in series [14]; 111% in series [5]; 119% in series [6]; 5.5% in series [15].

The molecule `O=C(c1ccc(F)cc1)[C@@H]1CCN2CCCC[C@@H]2C1` (single isomer, unassigned) came in with an LD50 at 168 h in [1] of 193 mg/kg. Further, the Activity in series [8] is 15.2%; in series [9] it was 26.5%; in series [10] it was 4.8%; in series [16] it was “Dose-dependent effect”; in series [11], 9.6%; in [12], 2.5%. Moreover, the results for the Activity in series [13] and in [17] were 0% and “Dose-dependent effect”, respectively. Moreover, the result in series [18], in series [19], in [20], in [21], in series [22] and in [24] was Active. In addition, the T in series [23] worked out at 3 °C.

In the case of `O=C(c1ccc(F)cc1)[C@H]1CCN2CCCC[C@@H]2C1` (single isomer, unassigned), the LD50 at 168 h in series [1] is 86.1 mg/kg. For the same molecule, the Activity result was “Toxic” in series [25]; 23% in series [3]; 55.5% in series [4]; 65.6% in series [26]; “Dose-dependent effect” in [16]; 10.2% in [6]. Also, the figures for the Activity in [7], in series [27] and in series [17] were 48.5%, 95.6% and “Dose-dependent effect”, respectively. Also, the result in series [28], in [29], in [30], in series [32] and in series [33] was Active. For the same molecule, the T in series [31] was 2.9 °C. Moreover, the result in series [34] and in [35] was inactive.

(Values after ChEMBL document CHEMBL3272008, “Synthesis and biological actions of 2-substituted quinolizidines” (J Med Chem, 1976).)
